NadD block – blocks S. aureus nicotinate mononucleotide adenylyltransferase | AID 602399 | inhibition, % at 20 µM | actives 0.78% (n = 360,000) | purified NadD enzyme, colorimetric absorbance read-out; in the data active means inhibition above about 26%
GRK2 inh – human GRK2 inhibition via aptamer displacement; bead flow cytometry, FAM-aptamer displacement from GRK2; inhibition of aptamer binding, % at 10 µM; actives 0.59% (n = 330,000);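 active means inhibition of aptamer binding above 40%, roughly 3 SD of noise, on plates passing a quality check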;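 further: median bead fluorescence of bound FAM aptamer so fluorescent compounds give negative values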
Target sequence (P25098 whole entry, looked up): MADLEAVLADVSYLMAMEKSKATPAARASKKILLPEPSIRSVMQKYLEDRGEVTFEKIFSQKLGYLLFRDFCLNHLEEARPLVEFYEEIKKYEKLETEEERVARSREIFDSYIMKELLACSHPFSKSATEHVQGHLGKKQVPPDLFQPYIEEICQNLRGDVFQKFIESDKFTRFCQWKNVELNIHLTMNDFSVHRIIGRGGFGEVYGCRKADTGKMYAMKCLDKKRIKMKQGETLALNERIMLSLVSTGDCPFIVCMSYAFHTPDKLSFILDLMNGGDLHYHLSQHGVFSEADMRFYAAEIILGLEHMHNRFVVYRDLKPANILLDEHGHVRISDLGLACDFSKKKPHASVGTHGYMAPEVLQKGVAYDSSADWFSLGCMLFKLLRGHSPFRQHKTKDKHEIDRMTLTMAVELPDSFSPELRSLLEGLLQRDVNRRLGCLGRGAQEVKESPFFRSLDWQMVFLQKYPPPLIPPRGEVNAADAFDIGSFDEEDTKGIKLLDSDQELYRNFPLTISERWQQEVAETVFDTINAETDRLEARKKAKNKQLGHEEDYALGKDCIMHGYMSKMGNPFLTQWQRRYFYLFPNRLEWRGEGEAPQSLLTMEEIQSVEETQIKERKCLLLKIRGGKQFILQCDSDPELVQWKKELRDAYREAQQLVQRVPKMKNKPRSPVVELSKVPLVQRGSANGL
Beta2AR agonist – human beta-2 adrenergic receptor agonism by FAP | P07550 | Am2.2-beta2AR cells, FAP receptor internalization, flow cytometry | response, % (concentration not given with the values) | actives 0.43% (n = 340,000);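 active means response above a set limit, near 3 SD of response in nonfluorescent compounds, cut at about 42% in these data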
SENP1 FRET inh – blocks the human SENP1 SUMO protease catalytic domain; inhibition, % at 10 µM; AID 624204; recombinant SENP1 catalytic domain, CyPet-SUMO1-YPet FRET cleavage; Q9P0U3; actives 0.21% (n = 360,000);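 active means inhibition at least 30% at 10 µM, raw YFP signal under a set limit, fluorescence ratio 0.5 to 1.5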;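 further: 0% = enzyme with DMSO and 100% = no enzyme wells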
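Assay system – human recombinant His6-tagged SENP1 catalytic domain enzyme · Input – SENP1 enzyme, 20 pM final · Buffer or medium – Tris pH 8 buffer plus EDTA, NaCl, BME, BSA, NP40, catalase · Schedule – 50 min reaction at room temperature · Technique – FRET read of cyan and yellow fluorescence · Control set – no-enzyme wells low, DMSO-plus-enzyme wells high control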
ABHD5-PLIN5 inh – inhibitors of human ABHD5-perilipin-5 interaction; Split G. princeps luciferase complementation, luminescence, 4 h; inhibition, % at 4 µM; actives 0.78% (n = 360,000);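 active means inhibition above the mean inhibition across every tested compound plus 3 SD, cut at about 22% in these data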;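 further: 0% = DMSO only wells and the 100% control is not disclosed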
NadD conf – NadD (S. aureus) inhibition, single concentration confirmation; shares compounds with NadD block; purified S. aureus NadD, colorimetric enzyme assay; inhibition, % at 20 µM; actives 13% (n = 2,000); in the data active means inhibition mostly above about 42%, no sharp cut-off; inactive means mostly below about 42%
* marks the source's active call; other numbers are inactive results; · = no result shown. Shown are actives, neighbours in structure and some others; about 2.5% of the full set was active somewhere.

SMILES	NadD block	GRK2 inh	Beta2AR agonist	SENP1 FRET inh	ABHD5-PLIN5 inh	NadD conf
Cc1ccc(C(=O)Nc2nc(-c3ccccn3)cs2)o1	7	0	5	-4	-1	·
Cc1cccc(C)c1OCC(=O)OCC(=O)Nc1ccc(Cl)cn1	-5	0	0	3	4	·
CCN(CC)c1ccc(S(=O)(=O)Nc2cc(Cl)ccc2Cl)cc1NC(=S)NC(=O)C1CCCC1	31*	1	12	0	-17	15
Cc1cccc2sc(NNC(=O)c3cc(=O)c4ccccc4o3)nc12	45*	0	-4	16	-4	60*
Cc1cccc(NC(=O)C2=C(O)c3ccccc3N(C)S2(=O)=O)c1	-7	3	20	2	-3	·
COc1cc(/C=N/NC(=O)C(=O)/C=C2\NC3(CCCC3)Cc3ccccc32)ccc1O	28	2	21	-1	6	·
O=C(Nc1ccc(-c2csc(Nc3ccc(Cl)cc3)n2)cc1)c1cc([N+](=O)[O-])cc(C(F)(F)F)c1	43*	0	7	3	-3	8
Cc1c(NC(=O)C(C)OC(=O)c2ncc(Cl)c(Cl)c2Cl)c(=O)n(-c2ccccc2)n1C (stereo not drawn)	0	2	-10	2	4	·
CC(C)n1cc(/C=N\NC(=O)c2cc3c(ccc4ccccc43)o2)c2ccccc21	33*	·	4	-10	-2	2
Cc1ccccc1C(=O)NCC(=O)OCCCOC(=O)CNC(=O)c1ccccc1C	-5	0	-12	3	-21	·
O=C(Nc1ncc(Cc2ccccc2Cl)s1)c1ccc(-c2cccc([N+](=O)[O-])c2)o1	36*	1	10	0	0	3
COc1ccc(C(C)NC(=O)c2ccc(Cl)cc2)cc1OC (stereo not drawn)	2	3	-1	2	-2	·
O=C(NCc1ccccc1)c1cccc2c1C(=O)c1ccc(/C=C/c3ccccc3)cc1S2(=O)=O	34*	10	-7	-28	-15	-6
Nc1nonc1N/N=C/c1c(O)ccc2ccccc12	-7	1	4	-22	4	·
COc1ccccc1/C=C/C=C1N=C(/C=C/c2ccc(Cl)cc2)OC/1=O	32*	2	-24	-3	-2	-3
CCOC(=O)c1c(NC(C)=O)sc2c(OCCN(CC)CC)c(Br)ccc12	-8	0	5	-1	6	·
COc1ccc(/C=N/NC(=O)c2cc(Br)ccc2O)cc1Cn1cc(Cl)cn1	39*	0	1	-3	3	38
N#CC1=C(N)NC(SCC(=O)c2ccc(Cl)cc2)=C(C#N)C12CCCC2	33*	0	18	-29	-7	38
C=CCn1c(-c2ccccc2)c[nH]c1=S	-3	0	0	0	-13	·
NN=C1c2ccccc2C(=O)C1C(=O)C(c1ccccc1)c1ccccc1 (stereo not drawn)	30*	·	-169	22	-3	50*
Cc1ccc(-c2cc(C(=O)Nc3ccc(S(=O)(=O)Nc4cc(C)on4)cc3)c3ccccc3n2)c(C)c1	43*	3	2	0	-3	65*
COc1ccc(CNC(=O)C2CCN(S(=O)(=O)c3c(C)noc3/C=C/N(C)C)CC2)cc1	1	2	7	-1	14	·
COc1cc(OC)c(C(=O)C=Cc2ccc(OC)c(OC)c2)c(OC)c1	1	·	1	-1	20	·
COc1ccccc1N1CCN(c2ccc3c(c2)S(=O)(=O)c2cccc(C(=O)NCc4cccc(F)c4)c2C3=O)CC1	31*	·	·	14	-4	18
CCOC(=O)C1(C)CCN1C(=O)c1ccccc1OC(F)(F)F (stereo not drawn)	-2	·	·	1	-5	·
SMILES	NadD block	GRK2 inh	Beta2AR agonist	SENP1 FRET inh	ABHD5-PLIN5 inh	NadD conf
O=c1cc(CSc2nc(NCc3ccc(Cl)cc3)c3ccccc3n2)nc2ccc(Cl)cn12	33*	·	3	-1	1	15
COc1ccc2cc(/C=C/C(=O)c3ccco3)c(Cl)nc2c1	·	2	·	·	·	·
N=C1/C(=C/c2ccc(Br)o2)C(=O)N=C2SC(CC(=O)N3CCCC3)=NN12	12	7	4	-22	3	·
CCOC(=O)CC(=O)c1sc2c(c1N)c(=O)[nH]c(=O)n2-c1ccc(OC)cc1	4	3	0	1	2	·
COc1cc2oc(=O)cc(CN3CCN(c4ccccc4F)CC3)c2cc1Cl	39*	·	·	-5	7	22
Nc1ccc(O)c(-c2nc3ccccc3s2)c1	63*	0	4	-26	-13	23
CCOc1cc(/C=N/NC(=O)c2cc(-c3cccc(OC)c3)nc3ccccc23)ccc1O	22	0	10	2	-8	·
O=C(c1ccc(C(F)(F)F)cc1)C1CCCN(C(=O)CCn2cncn2)C1 (stereo not drawn)	-1	2	3	4	6	·
CCOC(=O)c1ccc(NC(=O)CCS(=O)(=O)c2ccc(Br)s2)cc1	0	3	-3	-2	-3	·
O=C(O)c1cccc(Nc2ccncc2[N+](=O)[O-])c1	-3	0	-5	2	-2	·
CC(CC(=O)c1cccs1)CC(=O)c1cccs1	-2	0	-14	2	-5	·
CCn1c2ccccc2c2cc(NC(=O)CSc3nnc(-c4ccc(OC)cc4)n3N)ccc21	30*	0	13	2	3	33
Cc1cccc(C(=O)Nc2sc3c(c2C(=O)O)CCCC3)c1	-1	2	3	2	2	·
C#CCOCCOCCOCCNc1nc(N2CCN(C(=O)CCCCCCCCCCNC(=O)[C@H](CCCN=C(N)N)n3cc(C[C@@H](C)CC)nn3)CC2)nc(N2CCN(C(=O)CCCCCCCCCCNC(=O)[C@@H]([C@H](C)CC)n3cc(CCCCCN)nn3)CC2)n1	·	0	·	·	·	·
CCN1C[C@@H]2[C@@H]3C(=O)N(Cc4ccccc4)C(=O)[C@@H]3[C@](C)(C1=O)N2C(=O)c1ccc(F)cc1	1	·	7	1	4	·
CCOc1ccc(CCN2C(=S)N([C@@H](Cc3ccc(O)cc3)CN3CCC[C@@H]3CN3C(=S)NC[C@@H]3Cc3ccccc3)C[C@@H]2Cc2ccc(O)cc2)cc1	45*	·	·	0	19	41
Cc1c(C(=O)N/N=C/c2ccc(-c3ccccc3[N+](=O)[O-])o2)sc(N)c1C#N	36*	4	14	-17	-35	20
O=C(/C=C/c1ccc(F)cc1)NC(=S)NNC(=O)[C@H]1C[C@@H]1c1ccccc1	40*	2	-17	1	-5	11

From PubChem BioAssay
